Reference: ChEMBL document CHEMBL4007421, “Discovery and Preclinical Characterization of 3-((4-(4-Chlorophenyl)-7-fluoroquinoline-3-yl)sulfonyl)benzonitrile, a Novel Non-acetylenic Metabotropic Glutamate Receptor 5 (mGluR5) Negative Allosteric Modulator for Psychiatric Indications” (J Med Chem, 2017)
In brackets after ≈: the same amount, converted by molar mass. Activity calls are given as the source filed them. The calls are words filed in the database; no cut-off is given here.

Legend:
[1] = Cmax in male beagle dog at 0.5 mg/kg, iv administered as infusion; type: ADME, organism-based, Canis lupus familiaris; set-up: dose 0.5 mg/kg, route intravenous; conditions: in vivo
Rattus norvegicus [2] = assay: Anxiolytic activity in Wistar rat assessed as increase in water drinking time during punished period at 10 mg/kg, po qd measured after first dosing by Vogel punished drinking conflict test; type: functional, organism-based
Outline: (§1)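 Vogel punished-drinking test in rats after 24 h water deprivation, with 60 s unpunished drinking; oral 10 mg/kg given once daily for 19 days, vehicle group dosed only on Day 19 as first-dose control; plasma sampled right after test; n=10 per group; ANOVA with Duncan post-hoc.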

Liver [3] = assay: Intrinsic clearance in human liver microsomes at 2.5 uM assessed per gram of liver; type: ADME, microsome
[4] = Clearance in female Crl:CD(SD) rat at 0.5 mg/kg, iv; type: ADME, organism-based; conditions: in vivo
[5] = Terminal elimination half life in male Crl:CD(SD) rat at 0.5 mg/kg, iv; type: ADME, organism-based; conditions: in vivo, read-out: beta t1/2 (converted)
Outline: (§2)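 Single-dose PK: i.v. and oral dosing in Crl:CD(SD) rats and beagle dogs, plus a pilot oral nasogastric study in Cynomolgus monkeys using a Type IV lipid formulation. Rat i.v. vehicle was 80% cosolvent. Monkeys were fasted from 2 h before until 2 h after dosing, n=3 per sex. Rats also received [14C]-labelled compound orally at 50 mg/kg, with total radioactivity followed. Parameters are means; monkey values are medians.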

[6] = Plasma protein binding in rat; type: ADME, cell-free; conditions: read-out: PPB (converted)
Plasma = assay: Plasma concentration in Wistar rat at 30 mg/kg, po administered as single dose; type: ADME, organism-based; conditions: in vivo
[7] = Cmax in fasted female cynomolgus monkey at 9 mg/kg, po administered as single dose; type: ADME, organism-based, Macaca fascicularis; set-up: dose 9 mg/kg, route oral; conditions: in vivo
Rattus norvegicus [8] = assay: (§3) Toxicity in po dosed Harlan-Wistar rat assessed as decrease in spontaneous locomotor activity photocell-based activity monitor test; type: organism-based; conditions: in vivo
Outline: (§4)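 Male Wistar rats were given 0, 10, 30 or 50 mg/kg p.o. Spontaneous locomotor activity (ambulatory movement) was recorded in a photocell-based activity monitor.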

[9] = as §3; type: organism-based; conditions: Harlan-Wistar, in vivo; outline: as §4
Rattus norvegicus [10] = assay: Therapeutic index, ratio of MED for effect on spatial learning performance in po dosed Wistar rat by Morris water maze test to MED for anxiolytic activity in Wistar rat by Vogel punished drinking conflict test
Outline: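 Index is the Morris water maze minimum effective dose (oral, given 1 h before the first daily trial, 4 days of 3 trials) divided by the Vogel punished drinking minimum effective dose.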

[11] = biological target: Metabotropic glutamate receptor 1 (Rattus norvegicus) (UniProt P23385); assay: Negative allosteric modulation of mGluR1 in newborn Sprague-Dawley rat cerebelli assessed as reduction of DHPG-induced cytosolic Ca2+ influx after 10 to 20 mins by fluo-4/AM-dye based fluorometric analysis; type: functional
MDR1 = assay: Apparent inward permeability in MDCK2-MDR1 cells; type: ADME, cell-based, Canis lupus familiaris; conditions: dog, MDCK-MDR1
[12] = Volume of distribution in male Crl:CD(SD) rat at 0.5 mg/kg, iv; type: ADME, organism-based; conditions: in vivo; outline: as §2
[13] = Plasma concentration in Wistar rat at 10 mg/kg, po qd for 19 days during Vogel punished drinking conflict test; type: ADME, organism-based; outline: as §1
[14] = Terminal elimination half life in fasted female cynomolgus monkey at 9 mg/kg, po administered as single dose; type: ADME, organism-based, Macaca fascicularis; conditions: in vivo, read-out: beta t1/2 (converted); outline: as §2
[15] = AUC(0 to 8 hrs) in fasted female cynomolgus monkey at 9 mg/kg, po administered as single dose; type: ADME, organism-based, Macaca fascicularis; set-up: time < 6 hr, dose 9 mg/kg, route oral; conditions: in vivo
[16] = AUC in male beagle dog at 0.5 mg/kg, iv administered as infusion; type: ADME, organism-based, Canis lupus familiaris; conditions: in vivo
[17] = Tmax in male beagle dog at 0.5 mg/kg, iv administered as infusion; type: ADME, organism-based, Canis lupus familiaris; conditions: in vivo; outline: as §2
Rattus norvegicus [18] = assay: Toxicity in po dosed Harlan-Wistar rat assessed as effect on ambulatory movement at 10 to 30 mg/kg, po by photocell-based activity monitor test; type: organism-based; conditions: in vivo; outline: as §4
Liver [19] = assay: Intrinsic clearance in dog liver microsomes at 2.5 uM assessed per gram of liver; type: ADME, Canis lupus familiaris, microsome
[20] = Tmax in female beagle dog at 0.5 mg/kg, iv administered as infusion; type: ADME, organism-based, Canis lupus familiaris; conditions: in vivo; outline: as §2
Rattus norvegicus [21] = assay: Anxiolytic activity in ip dosed Wistar rat assessed as increase in water drinking time during punished period administered as suspension by Vogel punished drinking conflict test; type: functional; conditions: read-out: MED
Outline: (§5)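 Vogel punished-drinking test in rats, single i.p. or p.o. dose as suspension in 5% Tween 80; plasma sampled ~45 min after i.p. or ~75 min after p.o. dosing.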

Rattus norvegicus [22] = assay: Anxiolytic activity in Wistar rat assessed as increase in water drinking time during punished period at 10 mg/kg, po qd for 19 days by Vogel punished drinking conflict test; type: functional, organism-based; outline: as §1
[23] = Terminal elimination half life in female Crl:CD(SD) rat at 0.5 mg/kg, iv; type: ADME, organism-based; conditions: in vivo, read-out: beta t1/2 (converted); outline: as §2
[24] = Terminal elimination half life in fasted female beagle dog at 1 mg/kg, po; type: ADME, organism-based, Canis lupus familiaris; conditions: in vivo, read-out: beta t1/2 (converted); outline: as §2
[25] = biological target: T1, Metabotropic glutamate receptor 5 (Homo sapiens, UniProt P41594); assay: Negative allosteric modulation of human mGluR5a expressed in CHO cells assessed as reduction in DHPG-induced cytosolic Ca2+ influx after 10 to 20 mins by fluo-4/AM-dye based fluorometric analysis; type: functional, cell-based
[26] = Cmax in fasted male cynomolgus monkey at 9 mg/kg, po administered as single dose; type: ADME, organism-based, Macaca fascicularis; set-up: dose 9 mg/kg, route oral; conditions: in vivo
[27] = Plasma concentration in po dosed Wistar rat dosed 1 hr prior to first daily trial by Morris water maze test; type: ADME, organism-based
[28] = biological target: T1, Metabotropic glutamate receptor 5; assay: Displacement of [3H]M-MPEP from mGluR5 in male human post mortem parietal cortical tissue after 30 mins by scintillation counting method
[29] = Plasma concentration in Wistar rat at 1 mg/kg, po after 75 mins; type: ADME, organism-based
Outline: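 Plasma levels taken right after the Vogel test (~75 min after oral dose) following single oral doses in lipid-based formulations; data pooled from four experiments; mean±SD.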

Liver [30] = assay: Intrinsic clearance in rat liver microsomes at 2.5 uM assessed per gram of liver; type: ADME, microsome
Cytochrome P450 2C9 = Cytochrome P450 2C9 (Homo sapiens, UniProt P11712); assay: Inhibition of CYP2C9 in human liver microsomes; type: ADME
[31] = Aqueous solubility of the compound at pH 7.4; type: physicochemical
[32] = AUC in female Crl:CD(SD) rat at 4.5 mg/kg, po; type: ADME, organism-based; conditions: in vivo
Rattus norvegicus [33] = assay: Anxiolytic activity in po dosed Wistar rat assessed as increase in water drinking time during punished period administered as suspension by Vogel punished drinking conflict test; type: functional; conditions: read-out: MED; outline: as §5
Rattus norvegicus [34] = assay: Anxiolytic activity in po dosed Wistar rat assessed as reduction in freezing behavior by contextual fearing test; type: functional
[35] = Volume of distribution in male beagle dog at 0.5 mg/kg, iv administered as infusion; type: ADME, organism-based, Canis lupus familiaris; conditions: in vivo; outline: as §2
[36] = Cmax in female beagle dog at 0.5 mg/kg, iv administered as infusion; type: ADME, organism-based, Canis lupus familiaris; set-up: dose 0.5 mg/kg, route intravenous; conditions: in vivo
[37] = Tmax in fasted female cynomolgus monkey at 9 mg/kg, po administered as single dose; type: ADME, organism-based, Macaca fascicularis; conditions: in vivo; outline: as §2
[38] = AUC(0 to 8 hrs) in fasted male cynomolgus monkey at 9 mg/kg, po administered as single dose; type: ADME, organism-based, Macaca fascicularis; set-up: dose 9 mg/kg, time < 6 hr, route oral; conditions: in vivo
Cytochrome P450 2D6 = Cytochrome P450 2D6 (Homo sapiens, UniProt P10635); assay: Inhibition of CYP2D6 in human liver microsomes; type: ADME
[39] = Plasma protein binding in human; type: ADME, cell-free; conditions: read-out: PPB (converted)

T1 sequence (P41594 whole entry): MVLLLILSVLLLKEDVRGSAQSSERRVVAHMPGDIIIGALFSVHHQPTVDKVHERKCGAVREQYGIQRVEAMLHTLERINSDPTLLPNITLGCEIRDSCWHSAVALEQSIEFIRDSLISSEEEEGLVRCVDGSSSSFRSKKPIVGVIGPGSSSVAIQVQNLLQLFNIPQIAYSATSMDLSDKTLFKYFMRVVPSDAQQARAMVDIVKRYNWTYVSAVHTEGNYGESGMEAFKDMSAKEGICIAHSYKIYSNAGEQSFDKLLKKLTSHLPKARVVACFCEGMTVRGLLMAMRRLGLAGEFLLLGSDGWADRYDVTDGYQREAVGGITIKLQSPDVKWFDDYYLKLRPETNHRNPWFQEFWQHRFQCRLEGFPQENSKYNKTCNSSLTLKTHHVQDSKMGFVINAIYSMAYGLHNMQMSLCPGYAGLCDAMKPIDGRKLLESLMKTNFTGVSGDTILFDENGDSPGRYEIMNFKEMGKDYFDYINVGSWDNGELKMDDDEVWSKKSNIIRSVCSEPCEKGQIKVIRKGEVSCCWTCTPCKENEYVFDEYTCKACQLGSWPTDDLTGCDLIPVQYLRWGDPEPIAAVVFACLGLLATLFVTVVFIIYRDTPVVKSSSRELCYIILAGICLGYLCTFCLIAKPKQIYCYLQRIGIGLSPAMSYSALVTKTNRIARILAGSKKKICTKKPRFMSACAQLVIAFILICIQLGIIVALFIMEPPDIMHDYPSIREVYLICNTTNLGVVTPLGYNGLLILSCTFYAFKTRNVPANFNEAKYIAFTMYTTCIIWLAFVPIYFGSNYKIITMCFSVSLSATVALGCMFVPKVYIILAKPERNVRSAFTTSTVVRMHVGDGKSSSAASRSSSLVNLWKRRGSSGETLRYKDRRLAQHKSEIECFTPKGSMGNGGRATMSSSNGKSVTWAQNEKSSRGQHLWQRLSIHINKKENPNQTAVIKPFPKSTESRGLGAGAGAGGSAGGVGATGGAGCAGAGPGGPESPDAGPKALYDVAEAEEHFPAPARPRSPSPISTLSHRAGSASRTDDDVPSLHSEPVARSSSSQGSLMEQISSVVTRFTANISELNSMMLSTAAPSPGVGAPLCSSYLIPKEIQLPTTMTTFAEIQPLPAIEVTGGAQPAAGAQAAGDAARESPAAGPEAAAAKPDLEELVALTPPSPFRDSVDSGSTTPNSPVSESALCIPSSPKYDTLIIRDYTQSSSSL
Metabotropic glutamate receptor 1 (Rattus norvegicus), sequence (P23385 19-1199 limits assumed): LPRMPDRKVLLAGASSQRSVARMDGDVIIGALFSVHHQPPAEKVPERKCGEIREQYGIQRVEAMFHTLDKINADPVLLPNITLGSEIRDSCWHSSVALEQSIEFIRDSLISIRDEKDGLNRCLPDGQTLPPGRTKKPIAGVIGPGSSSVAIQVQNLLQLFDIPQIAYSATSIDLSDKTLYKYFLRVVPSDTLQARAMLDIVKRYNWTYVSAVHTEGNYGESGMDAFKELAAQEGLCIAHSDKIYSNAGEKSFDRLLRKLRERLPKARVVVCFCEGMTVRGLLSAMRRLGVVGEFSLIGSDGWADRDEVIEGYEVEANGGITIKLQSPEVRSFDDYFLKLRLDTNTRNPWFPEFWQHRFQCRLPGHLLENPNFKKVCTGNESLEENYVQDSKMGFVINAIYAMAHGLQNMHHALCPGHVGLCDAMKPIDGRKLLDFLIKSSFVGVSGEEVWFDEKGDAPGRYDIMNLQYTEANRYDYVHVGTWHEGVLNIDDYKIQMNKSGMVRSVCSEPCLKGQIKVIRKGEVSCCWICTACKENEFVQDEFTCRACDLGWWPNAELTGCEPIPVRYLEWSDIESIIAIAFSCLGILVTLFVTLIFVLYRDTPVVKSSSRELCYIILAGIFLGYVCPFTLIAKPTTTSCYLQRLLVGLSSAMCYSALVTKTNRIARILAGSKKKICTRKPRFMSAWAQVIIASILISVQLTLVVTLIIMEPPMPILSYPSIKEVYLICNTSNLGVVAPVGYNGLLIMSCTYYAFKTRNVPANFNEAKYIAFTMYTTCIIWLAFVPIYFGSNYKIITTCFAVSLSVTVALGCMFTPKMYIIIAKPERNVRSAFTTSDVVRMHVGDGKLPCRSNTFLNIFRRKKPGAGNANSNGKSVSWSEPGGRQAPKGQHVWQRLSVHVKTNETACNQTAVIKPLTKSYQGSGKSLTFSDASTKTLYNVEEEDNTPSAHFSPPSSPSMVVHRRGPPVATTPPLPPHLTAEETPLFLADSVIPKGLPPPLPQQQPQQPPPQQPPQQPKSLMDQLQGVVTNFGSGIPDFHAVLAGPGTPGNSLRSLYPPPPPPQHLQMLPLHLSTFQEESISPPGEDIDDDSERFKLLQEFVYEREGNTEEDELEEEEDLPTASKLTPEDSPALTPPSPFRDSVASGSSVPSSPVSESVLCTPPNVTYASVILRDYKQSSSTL
Cytochrome P450 2D6, sequence (P10635 whole entry): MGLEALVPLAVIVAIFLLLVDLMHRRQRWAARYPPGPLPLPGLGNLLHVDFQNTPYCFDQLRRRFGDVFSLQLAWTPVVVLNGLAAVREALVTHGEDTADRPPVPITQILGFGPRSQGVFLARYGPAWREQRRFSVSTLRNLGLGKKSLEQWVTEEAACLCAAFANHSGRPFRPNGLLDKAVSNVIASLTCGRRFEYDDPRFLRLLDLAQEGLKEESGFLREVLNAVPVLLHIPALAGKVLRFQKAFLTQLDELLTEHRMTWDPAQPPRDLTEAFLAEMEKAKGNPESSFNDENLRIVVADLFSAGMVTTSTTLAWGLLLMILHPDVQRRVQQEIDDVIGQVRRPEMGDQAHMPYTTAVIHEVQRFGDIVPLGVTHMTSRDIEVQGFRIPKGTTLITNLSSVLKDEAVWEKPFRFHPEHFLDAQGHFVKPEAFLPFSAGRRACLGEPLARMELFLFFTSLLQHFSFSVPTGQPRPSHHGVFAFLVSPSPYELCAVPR
Cytochrome P450 2C9, sequence (P11712 whole entry): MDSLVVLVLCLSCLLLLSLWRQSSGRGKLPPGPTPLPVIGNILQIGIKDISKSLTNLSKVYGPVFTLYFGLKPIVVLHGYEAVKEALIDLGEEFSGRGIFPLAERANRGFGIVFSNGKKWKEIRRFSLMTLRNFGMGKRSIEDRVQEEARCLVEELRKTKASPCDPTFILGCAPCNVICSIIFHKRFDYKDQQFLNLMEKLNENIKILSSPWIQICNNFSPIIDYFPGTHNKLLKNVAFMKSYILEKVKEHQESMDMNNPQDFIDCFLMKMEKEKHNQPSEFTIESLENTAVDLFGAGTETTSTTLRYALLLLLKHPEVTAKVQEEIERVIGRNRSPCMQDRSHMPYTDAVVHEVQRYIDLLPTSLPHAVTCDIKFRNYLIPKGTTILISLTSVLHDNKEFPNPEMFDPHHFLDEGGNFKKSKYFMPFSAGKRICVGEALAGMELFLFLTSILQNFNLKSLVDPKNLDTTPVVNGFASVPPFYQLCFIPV

N#Cc1cccc(S(=O)(=O)c2cnc3cc(F)ccc3c2-c2ccc(Cl)cc2)c1
Cmax [1]: 1540 nM | Activity (Rattus norvegicus [2]): Active | CLint (Liver [3]): 0.31 mL/min/g | clearance [4]: 14.3 mL/min/kg | half-life [5]: 5.13 h | fraction unbound [6]: 0.0027 | concentration (Plasma): 986 nM | Cmax [7]: 33 nM | Activity (Rattus norvegicus [8]): Dose-dependent effect | ED50 (Rattus norvegicus [8]): 50 mg/kg | NOAEL [9]: 30 mg/kg | TI (Rattus norvegicus [10]): >30 | Activity [11]: Active | Papp (MDR1): 11.5 ×10⁻⁶ cm/s | Vd [12]: 12.4 L/kg | concentration at 456 h [13]: 513 nM | half-life [14]: 2.1 h | AUC(0-t) at 6 h [15]: 0.087 µM·h | AUC [16]: 3.07 µM·h | Tmax [17]: 0.5 h | Activity (Rattus norvegicus [18]): Non-Toxic | CLint (Liver [19]): 0.27 mL/min/g | Tmax [20]: 0.5 h | minimal effective dose (Rattus norvegicus [21]): 3 mg/kg | Activity (Rattus norvegicus [22]): Active | half-life [23]: 7.79 h | half-life [24]: 10.7 h | IC50 [25]: 13 nM | Cmax [26]: 57 nM | concentration at 1 h [27]: 986 nM | Ki [28]: 10.8 nM | concentration at 1.25 h [29]: 99 nM | CLint (Liver [30]): 0.25 mL/min/g | IC50 (Cytochrome P450 2C9): > 10000 nM | solubility [31]: 10 µg/mL (≈ 23.6 µM) | AUC [32]: 7.3 µM·h | minimal effective dose (Rattus norvegicus [33]): 0.5 mg/kg | Activity (Rattus norvegicus [34]): Dose-dependent effect | ED50 (Rattus norvegicus [34]): 0.95 mg/kg | Vd [35]: 8.6 L/kg | Cmax [36]: 1140 nM | Tmax [37]: 1.3 h | AUC(0-t) at 6 h [38]: 0.132 µM·h | IC50 (Cytochrome P450 2D6): > 10000 nM | fraction unbound [39]: 0.0039
